Like-named read-outs stand apart in the source and are kept apart here. Values belong to the compound of their own block, whether it stands above or below them.
Columns and labels:
[1] = system: P. falciparum strain W2; assay: Antiplasmodial proliferation inhibition assay, 384-well, SYBR Green; assay type: cell-based, Plasmodium falciparum
Outline: (§1)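 P. falciparum was grown in O+ erythrocytes and tested in serum-free medium with 0.5% Albumax II. Test compound ran as a 12-point half-log series, top final 10 μM, at 0.3% parasitemia and 2.5% hematocrit, 72 h, 37 °C, low-oxygen gas. Saponin/Triton lysis buffer with SYBR Green was added (24 h, 25 °C), then fluorescence read at 485/530 nm. […] EC50 came from logistic fit, with at least duplicate plates.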

[2] = Caco-2 permeability assay; assay type: in vitro ADME; details: human, Caco-2
[3] = system: Plasmodium berghei; assay: Plasmodium berghei mouse survival model; assay type: in vivo, Plasmodium berghei (NMRI mice); details: for survival (average lifespan after infection): untreated control 6–7 days
Outline: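 Female NMRI mice (20–22 g), three per group, were infected IV on day 0 with 2 × 10^7 P. berghei GFP ANKA-parasitised erythrocytes. Test compound in 75% PEG300/25% D5W was given orally at 10 mL/kg, either once at 24 h or daily at 24, 48 and 72 h. Parasitemia was measured by flow cytometry at 72 h or 96 h, as % reduction versus untreated controls. Survival was followed to day 30, and cure meant parasite-free survival to day 30.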

[4] = In vivo pharmacokinetics in mice; details: mouse, plasma
[5] = Rat full PK / dose escalation PK; assay type: in vivo; details: rat PO, 30 mg/kg vs 10 mg/kg
[6] = system: Caco-2; assay: Caco-2 permeability assay; assay type: in vitro ADME; details: for Caco-2 A–B: apical to basolateral; for Caco-2 B–A: basolateral to apical
[7] = Rat snapshot PK; assay type: in vivo
[8] = system: P. falciparum; assay: Antiplasmodial activity as quoted in text; assay type: cell-based, Plasmodium falciparum; details: for EC50: Plasmodium falciparum, read-out: antiplasmodial activity EC50; for loss/decrease of potency: relative to parent compound (17: 8-methyl; 32: lactam vs 31); for improvement in potency: on 8,8-dimethyl substitution (33 vs 32; 35 vs 31)
Outline: as §1

[9] = PAMPA assay; assay type: in vitro ADME; details: Table 3
[10] = Metabolic stability in mouse liver microsomes; assay type: in vitro ADME; details: Table 2
[11] = system: P. falciparum strain 3D7; assay: Antiplasmodial proliferation inhibition assay, 384-well, SYBR Green; assay type: cell-based; details: Plasmodium falciparum, 3D7, read-out: P. falciparum strain EC50 3D7
Outline: as §1

[12] = read-out: P. falciparum strain EC50 W2, Table 1, means of two experiments, 72 h incubation
[13] = Wistar, rat, plasma, po, 20 mg/kg

Compound: 2-Amino-1-(3-(4-chloro-3-fluorophenylamino)-2-(4-fluorophenyl)-8,8-dimethyl-5,6-dihydroimidazo[1,2-a]pyrazin-7(8H)-yl)ethanone [Compound 21]
EC50 [1, 12]: 24 ± 1 nM

Papp A→B [2]: 0.7 ×10⁻⁶ cm/s | Papp B→A [2]: 2.55 ×10⁻⁶ cm/s
Compound: NCC(=O)N1CCn2c(nc(-c3ccc(F)cc3)c2Nc2ccc(F)cc2)C1 [Compound 15]

Compound: CC1(C)c2nc(-c3ccc(F)cc3)c(Nc3ccc(F)cc3)n2CCN1C(=O)CN [Compound 22, 2-Amino-1-(2-(4-fluorophenyl)-3-(4-fluorophenylamino)-8,8-dimethyl-5,6-dihydroimidazo[1,2-a]pyrazin-7(8H)-yl)ethanone]
activity (average parasitemia reduction) ([3]; 1 × 30 mg/kg oral, 30 mg/kg): > 99% | efficacy of substituted vs unsubstituted piperazine core (ED99) ([3]; compound 22 vs compound 1): ~10 fold | Cmax ([4]; oral, 2 mg/kg): ~75 nM | increase in AUC [5]: 7 fold | increase in bioavailability [5]: 2 fold | Caco-2 A–B [6]: 1.26 cm/s ×10^6 | Caco-2 B–A [6]: 2.99 cm/s ×10^6

Caco-2 A–B [6]: 0.61 cm/s ×10^6 | Caco-2 B–A [6]: 1.3 cm/s ×10^6
Compound: CC1(C)c2nc(-c3ccc(F)cc3)c(Nc3ccc(F)c(F)c3)n2CCN1C(=O)CN [Compound 24, 2-Amino-1-(3-((3,4-difluorophenyl)amino)-2-(4-fluorophenyl)-8,8-dimethyl-5,6-dihydroimidazo[1,2-a]pyrazin-7(8H)-yl)ethanone]
activity (average parasitemia reduction) ([3]; 1 × 30 mg/kg oral, 30 mg/kg): > 99%

Papp A→B [2]: 3.05 ×10⁻⁶ cm/s | Papp B→A [2]: 8.38 ×10⁻⁶ cm/s
Compound: CC(C)(N)C(=O)N1CCn2c(nc(-c3ccc(F)cc3)c2Nc2ccc(F)cc2)C1 [Compound 27, 2-Amino-1-(2-(4-fluorophenyl)-3-((4-fluorophenyl)amino)-5,6-dihydroimidazo[1,2-a]pyrazin-7(8H)-yl)-2-methylpropan-1-one]

Caco-2 A–B [6]: 1.2 cm/s ×10^6 | Caco-2 B–A [6]: 0.97 cm/s ×10^6
Compound: CC(C)(N)C(=O)N1CCn2c(nc(-c3ccc(F)cc3)c2Nc2ccc(F)cc2)C1(C)C [Compound 28, 2-Amino-1-(2-(4-fluorophenyl)-3-(4-fluorophenylamino)-8,8-dimethyl-5,6-dihydroimidazo[1,2-a]pyrazin-7(8H)-yl)-2-methylpropan-1-one]

Compound: Cc1ccc(Nc2c(-c3ccc(F)cc3)nc3n2CCN(C(=O)C(C)(C)N)C3(C)C)cc1 [Compound 29, 2-Amino-1-(2-(4-fluorophenyl)-8,8-dimethyl-3-(p-tolylamino)-5,6-dihydroimidazo[1,2-a]pyrazin-7(8H)-yl)-2-methylpropan-1-one]
activity (average parasitemia reduction) ([3]; 1 × 30 mg/kg oral, 30 mg/kg): > 99% | survival (average lifespan after infection) ([3]; 3 × 30 mg/kg oral): 18.0 days | in vivo exposure in rat ([7]; oral, rat snapshot PK): did not exhibit any in vivo exposure | Caco-2 A–B [6]: 3.5 cm/s ×10^6 | Caco-2 B–A [6]: 2.37 cm/s ×10^6

EC50 [8]: 160 to 400 nM | Caco-2 A–B [6]: 8.2 cm/s ×10^6 | Caco-2 B–A [6]: 2.36 cm/s ×10^6
Compound: Cc1ccc(Nc2c(-c3ccc(F)cc3)nc3n2CCNC3)cc1 [Compound 31, 2-(4-Fluorophenyl)-N-(p-tolyl)-5,6,7,8-tetrahydroimidazo[1,2-a]pyrazin-3-amine]

Caco-2 A–B [6]: 15 cm/s ×10^6 | Caco-2 B–A [6]: 14.37 cm/s ×10^6
Compound: Cc1ccc(Nc2c(-c3ccc(F)cc3)nc3n2CC(=O)NC3)cc1 [Compound 32, 2-(4-Fluorophenyl)-3-(p-tolylamino)-7,8-dihydroimidazo[1,2-a]pyrazin-6(5H)-one]
loss/decrease of potency [8]: ~7 fold

Compound: Cc1ccc(Nc2c(-c3ccc(F)cc3)nc3n2CC(=O)NC3(C)C)cc1 [Compound 33, 2-(4-Fluorophenyl)-8,8-dimethyl-3-(p-tolylamino)-7,8-dihydroimidazo[1,2-a]pyrazin-6(5H)-one]
improvement in potency [8]: 7 fold

Compound: CC1(C)NC(=O)Cn2c1nc(-c1ccc(F)cc1)c2Nc1ccc(Cl)c(F)c1 [Compound 34, 3-(4-Chloro-3-fluorophenylamino)-2-(4-fluorophenyl)-8,8-dimethyl-7,8-dihydro imidazo[1,2-a]pyrazin-6(5H)-one]
activity (average parasitemia reduction) ([3]; 1 × 30 mg/kg oral): 47.0% | survival (average lifespan after infection) ([3]; 1 × 30 mg/kg oral): 6.3 days | activity (average parasitemia reduction) ([3]; 1 × 100 mg/kg oral): 97.0% | survival (average lifespan after infection) ([3]; 1 × 100 mg/kg oral): 6.7 days | activity (average parasitemia reduction) ([3]; 3 × 30 mg/kg oral): 66.0% | survival (average lifespan after infection) ([3]; 3 × 30 mg/kg oral): 7.0 days | AUC(0-t) ([4]; male, Balb/c, iv, 5 mg/kg): 16.5 µM·h | Vd ([4]; male, Balb/c, iv, 5 mg/kg): 2.7 L/kg | clearance ([4]; male, Balb/c, iv, 5 mg/kg): 12.5 mL/min/kg | half-life ([4]; male, Balb/c, iv, 5 mg/kg): 2.8 h | bioavailability ([4]; male, Balb/c, oral, 20 mg/kg): 77% | AUC(0-t) ([4]; male, Balb/c, po, 20 mg/kg): 50.6 µM·h | Cmax ([4]; male, Balb/c, po, 20 mg/kg): 3650 nM | Tmax ([4]; male, Balb/c, po, 20 mg/kg): 1 h | half-life ([4]; male, Balb/c, po, 20 mg/kg): 2.71 h | PAMPA, measured as percentage absorbed [9]: 97.1% | AUC(0–5 h)/dose ([7]; PO, Wistar rat): 5.07 (min·μg/mL)/(mg/kg) | AUC(0-t) [7, 13]: 2.1 µM·h | Cmax [7, 13]: 504 nM | EC50 ([1]; Plasmodium falciparum, W2, read-out: P. falciparum strain EC50 W2): 65 ± 3 nM | mouse microsome hepatic extraction ratio [10]: 0.61 | EC50 [11]: 36 ± 2 nM | Papp A→B [2]: 3.22 ×10⁻⁶ cm/s | Papp B→A [2]: 3.35 ×10⁻⁶ cm/s

Compound: Cc1ccc(Nc2c(-c3ccc(F)cc3)nc3n2CCNC3(C)C)cc1 [Compound 35, 2-(4-Fluorophenyl)-8,8-dimethyl-N-p-tolyl-5,6,7,8-tetrahydroimidazo[1,2-a]pyrazin-3-amine]
EC50 [8]: ~10 nM | improvement in potency [8]: ~10 fold | Caco-2 A–B [6]: 15.56 cm/s ×10^6 | Caco-2 B–A [6]: 6.96 cm/s ×10^6

Compound: (R)-2-Amino-1-(3-(4-chloro-3-fluorophenylamino)-2-(4-fluorophenyl)-8-isopropyl-5,6-dihydroimidazo[1,2-a]pyrazin-7(8H)-yl)ethanone [Compound 20]
EC50 [1, 12]: 202 ± 38 nM

Compound: (R)-2-Amino-1-(3-(4-chloro-3-fluorophenylamino)-2-(4-fluorophenyl)-8-methyl-5,6-dihydroimidazo[1,2-a]pyrazin-7(8H)-yl)ethanone [Compound 18]
EC50 [1, 12]: 29 ± 3 nM

Compound: (S)-2-Amino-1-(3-(4-chloro-3-fluorophenylamino)-2-(4-fluorophenyl)-8-isopropyl-5,6-dihydroimidazo[1,2-a]pyrazin-7(8H)-yl)ethanone [Compound 19]
EC50 [1, 12]: 470 ± 130 nM

Compound: (S)-2-Amino-1-(3-(4-chloro-3-fluorophenylamino)-2-(4-fluorophenyl)-8-methyl-5,6-dihydroimidazo[1,2-a]pyrazin-7(8H)-yl)ethanone [Compound 17]
EC50 [1, 12]: 24 ± 1 nM | loss/decrease of potency [8]: 10 fold

From paper PMC3350218 (Journal of Medicinal Chemistry, 2012)
